Data reported in ChEMBL document CHEMBL4229508, “Nitric oxide donor-based FFA1 agonists: Design, synthesis and biological evaluation as potential anti-diabetic and anti-thrombotic agents” (Bioorg Med Chem, 2018).

How the values were obtained:
Mus musculus = assay: Antidiabetic activity in ICR mouse assessed as reduction in plasma glucose AUC (0 to 90 mins) at 20 mg/kg, po dosed 30 mins prior to glucose challenge by OGTT relative to control; format: functional; set-up: scale not given: the % may be the effect or the level left
In short: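 Male ICR mice, fasted 12 h, randomized into groups (n = 6). Compound was given orally at 20 mg/kg in 0.5% methylcellulose 30 min before an oral glucose load (3 g/kg). Blood glucose was read by test strips at −30, 0, 15, 30, 60 and 90 min. AUC0–90min was calculated; mean ± SD.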

[1] = target: Free fatty acid receptor 1 (Homo sapiens, UniProt O14842); assay: Agonist activity at human FFA1 receptor expressed in CHO cells assessed as increase in intracellular calcium levels measured for 90 secs by Fluo 4-AM dye based FLIPR assay; format: functional, cell-based
In short: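 CHO cells stably expressing human FFA1 were seeded at 15 K cells/well and grown 12 h at 37 °C, 5% CO2, then washed with HBSS. Ca2+ flux after compound addition was read on FLIPR for 90 s. Activity = [(A−B)/(C−B)]×100, with B = vehicle and C = 10 µM γ-linolenic acid.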

Platelet [2] = assay: Antiplatelet activity in rabbit platelet rich plasma assessed as inhibition of ADP-induced platelet aggregation at 0.1 mM preincubated for 5 mins followed by ADP addition measured up to 5 mins in presence of NO scavenger carboxy-PTIO; format: functional; settings: Oryctolagus cuniculus
In short: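 Run as the rabbit PRP turbidimetric assay: compound at 0.1 mM, 5 min preincubation at 37 °C, ADP 10 µM, maximal light transmission recorded within 5 min. Carboxy-PTIO (20 µM) was also incubated with the drug-platelet suspension. Inhibition % is relative to vehicle. Mean ± SD of three independent experiments.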

Platelet [3] = assay: Antiplatelet activity in rabbit platelet rich plasma assessed as inhibition of ADP-induced platelet aggregation at 0.1 mM preincubated for 5 mins followed by ADP addition measured up to 5 mins; format: functional; settings: Oryctolagus cuniculus
In short: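 Rabbit blood was spun at 500 rpm for 10 min to give PRP, and then at 3000 rpm for 10 min to give PPP. PRP was preincubated in duplicate with compound (0.1 mM), vehicle or ticlopidine for 5 min at 37 °C. Aggregation was induced with ADP (10 µM), and light transmission at maximal aggregation was recorded within 5 min. Inhibition % = (A−B)/A×100 versus vehicle. Three independent experiments, mean ± SD.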

Chain of Free fatty acid receptor 1 (O14842 whole entry): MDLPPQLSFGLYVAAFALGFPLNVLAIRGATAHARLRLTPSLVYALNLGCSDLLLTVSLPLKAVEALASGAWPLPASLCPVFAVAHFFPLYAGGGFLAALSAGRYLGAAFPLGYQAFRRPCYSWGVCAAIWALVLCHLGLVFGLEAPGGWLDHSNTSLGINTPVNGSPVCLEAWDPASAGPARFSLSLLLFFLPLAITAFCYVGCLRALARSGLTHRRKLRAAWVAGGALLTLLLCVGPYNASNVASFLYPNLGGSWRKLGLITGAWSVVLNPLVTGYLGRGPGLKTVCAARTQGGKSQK

Row | SMILES | EC50 [1] | Activity (Mus musculus) | inhibition at 100 µM (Platelet [2]) | inhibition at 100 µM (Platelet [3])
1 | Cc1cc(OCCCS(C)(=O)=O)cc(C)c1-c1cccc(COc2ccc3c(c2)OC[C@H]3CC(=O)O)c1 | – | 32.3% | – | –
2 | COc1cc(C)c(-c2cccc(COc3ccc(OCC(=O)O)c(F)c3)c2)c(C)c1 | 54.2 nM | – | – | –
3 | Cc1cc(OCCCCO[N+](=O)[O-])cc(C)c1-c1cccc(COc2ccc(OCC(=O)O)c(F)c2)c1 | 93.7 nM | – | 1.15% | 11.1%

More lines, main results first:

Row | EC50 [1] | SMILES | Activity (Mus musculus) | inhibition at 100 µM (Platelet [2]) | inhibition at 100 µM (Platelet [3])
4 | 61.5 nM | Cc1cc(OCCCO[N+](=O)[O-])cc(C)c1-c1cccc(COc2ccc(OCC(=O)O)c(F)c2)c1 | 41.6% | 1.05% | 10.8%
5 | 76.4 nM | Cc1cc(OCCO[N+](=O)[O-])cc(C)c1-c1cccc(COc2ccc(OCC(=O)O)c(F)c2)c1 | – | 1.34% | 8.28%
